From article PMC10114714 (ACS Bio & Med Chem Au, 2021)
pIC50, pKi: −log10 of the molar value. Entries after “also recorded” stand apart in the source; their conditions may differ. Blank lines part the entries; values can stand above or below the molecule they belong to.

Tests used:
[1] = Plasma protein binding, rat; format: in vitro ADME; details: pH 7.4
[2] = system: amphetamine-induced hyperlocomotion; assay: Reversal of amphetamine-induced hyperlocomotion; format: in vivo; details: rat
How it was run: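 Male Sprague–Dawley rats, n = 7-8 per group. Test compound is given i.p. at 30 or 60 mg/kg in 10% Tween 80 in H2O, 30 min before amphetamine at 0.75 mg/kg s.c. Locomotion is compared with a vehicle/amphetamine control group.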

[3] = Rat IV plasma/brain level; format: in vivo; details: male, Sprague-Dawley, brain and plasma, 0.2 mg/kg
[4] = Rat IV and PO pharmacokinetics; format: in vivo
How it was run: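 Plasma pharmacokinetics with IV dosing at 0.20 mg/kg and PO dosing at 10 mg/kg. Read-outs are Cmax, tmax, AUCinf, t1/2 and oral bioavailability F.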

[5] = system: mGlu1–4,7,8; assay: Functional selectivity over the other mGlu receptors; format: cell-based
[6] = Intrinsic clearance in liver microsomes, human; format: in vitro ADME; details: pH 7.4
[7] = biological target: T1, human mGlu5 (Homo sapiens, UniProt P41594); assay: Calcium fluorescence triple-add assay, mGlu5 PAM mode; format: cell-based
T1 sequence (P41594 21-1212): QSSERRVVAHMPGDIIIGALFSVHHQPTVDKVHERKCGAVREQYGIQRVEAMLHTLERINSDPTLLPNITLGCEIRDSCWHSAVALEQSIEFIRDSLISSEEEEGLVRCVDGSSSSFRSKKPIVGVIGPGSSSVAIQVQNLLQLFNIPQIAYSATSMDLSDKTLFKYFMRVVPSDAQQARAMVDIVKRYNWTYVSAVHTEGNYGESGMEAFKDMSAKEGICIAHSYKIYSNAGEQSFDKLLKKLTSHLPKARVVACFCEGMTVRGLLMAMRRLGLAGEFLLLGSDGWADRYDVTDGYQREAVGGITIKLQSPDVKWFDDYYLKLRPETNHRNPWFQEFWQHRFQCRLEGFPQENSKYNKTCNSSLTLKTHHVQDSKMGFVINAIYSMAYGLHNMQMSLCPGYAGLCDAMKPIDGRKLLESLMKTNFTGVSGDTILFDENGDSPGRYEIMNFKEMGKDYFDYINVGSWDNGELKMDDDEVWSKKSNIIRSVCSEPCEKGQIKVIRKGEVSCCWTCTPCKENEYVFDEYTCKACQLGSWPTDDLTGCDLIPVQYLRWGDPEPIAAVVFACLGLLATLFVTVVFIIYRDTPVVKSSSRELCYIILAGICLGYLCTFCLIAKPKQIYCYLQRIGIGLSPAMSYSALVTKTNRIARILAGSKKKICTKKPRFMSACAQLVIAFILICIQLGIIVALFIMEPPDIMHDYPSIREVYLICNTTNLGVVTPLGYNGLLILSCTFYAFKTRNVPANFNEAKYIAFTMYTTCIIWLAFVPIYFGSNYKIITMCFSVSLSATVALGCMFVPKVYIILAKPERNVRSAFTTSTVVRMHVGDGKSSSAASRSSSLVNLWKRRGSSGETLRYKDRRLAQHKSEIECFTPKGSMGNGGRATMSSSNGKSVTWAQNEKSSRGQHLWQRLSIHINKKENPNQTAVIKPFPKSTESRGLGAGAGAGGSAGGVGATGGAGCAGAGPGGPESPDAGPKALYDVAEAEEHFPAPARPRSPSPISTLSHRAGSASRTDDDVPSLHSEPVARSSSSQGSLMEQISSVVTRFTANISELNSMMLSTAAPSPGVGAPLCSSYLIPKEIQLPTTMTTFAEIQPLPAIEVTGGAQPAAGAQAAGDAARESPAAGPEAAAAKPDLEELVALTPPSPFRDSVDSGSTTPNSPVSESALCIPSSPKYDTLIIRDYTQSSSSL

[8] = biological target: rat mGlu5 (Rattus norvegicus, UniProt P31424); assay: [3H]methoxyPEPy radioligand competition binding; details: for displacement of [3H]methoxyPEPy radioligand binding: concentrations up to 100 μM, in words
Chain of rat mGlu5 (P31424 21-1203): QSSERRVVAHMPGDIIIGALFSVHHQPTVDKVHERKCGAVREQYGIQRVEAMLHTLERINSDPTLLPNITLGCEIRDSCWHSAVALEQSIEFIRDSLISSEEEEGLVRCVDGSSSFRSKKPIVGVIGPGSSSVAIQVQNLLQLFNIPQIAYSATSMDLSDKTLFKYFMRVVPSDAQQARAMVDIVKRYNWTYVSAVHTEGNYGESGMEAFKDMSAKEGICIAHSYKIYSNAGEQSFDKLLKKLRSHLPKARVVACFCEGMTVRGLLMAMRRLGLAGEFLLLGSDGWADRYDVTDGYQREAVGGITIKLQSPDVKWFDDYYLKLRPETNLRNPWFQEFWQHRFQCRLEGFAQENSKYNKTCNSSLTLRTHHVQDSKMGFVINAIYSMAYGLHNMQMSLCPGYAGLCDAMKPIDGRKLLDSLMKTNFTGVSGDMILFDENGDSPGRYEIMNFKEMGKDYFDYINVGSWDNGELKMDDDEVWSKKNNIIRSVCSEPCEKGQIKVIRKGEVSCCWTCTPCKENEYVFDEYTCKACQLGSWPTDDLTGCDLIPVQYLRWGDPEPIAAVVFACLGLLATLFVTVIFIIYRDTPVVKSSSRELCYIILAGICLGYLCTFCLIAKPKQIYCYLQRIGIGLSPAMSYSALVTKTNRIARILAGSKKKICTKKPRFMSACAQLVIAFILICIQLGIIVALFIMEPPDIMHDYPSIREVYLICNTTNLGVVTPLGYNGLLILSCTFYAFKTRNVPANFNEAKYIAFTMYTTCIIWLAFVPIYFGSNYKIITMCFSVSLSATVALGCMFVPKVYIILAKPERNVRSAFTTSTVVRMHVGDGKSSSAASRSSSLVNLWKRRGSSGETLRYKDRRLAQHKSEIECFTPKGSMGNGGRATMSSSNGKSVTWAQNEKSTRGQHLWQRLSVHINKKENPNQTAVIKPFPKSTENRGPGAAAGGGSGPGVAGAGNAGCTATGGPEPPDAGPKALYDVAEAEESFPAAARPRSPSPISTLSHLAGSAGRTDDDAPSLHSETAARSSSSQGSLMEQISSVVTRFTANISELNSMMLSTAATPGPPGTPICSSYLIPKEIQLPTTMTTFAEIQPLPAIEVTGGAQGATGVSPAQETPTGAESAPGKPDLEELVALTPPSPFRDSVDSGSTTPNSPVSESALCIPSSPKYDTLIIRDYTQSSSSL

[9] = Intrinsic clearance in liver microsomes, rat; format: in vitro ADME; details: pH 7.4
[10] = Plasma protein binding, human; format: in vitro ADME; details: pH 7.4
[11] = Brain homogenate binding, rat; format: in vitro ADME; details: pH 7.4, Rat fu,b
[12] = biological target: T1, human mGlu5; assay: cell-based
[13] = Intrinsic clearance in liver microsomes, mouse; format: in vitro ADME; details: pH 7.4
[14] = Plasma protein binding, mouse; format: in vitro ADME; details: pH 7.4
[15] = system: marble burying; assay: Marble burying assay; format: in vivo, mouse; details: male CD-1 mice, 30 mg/kg i.p., in words
[16] = Mouse IV and PO pharmacokinetics; format: in vivo
[17] = male, Sprague-Dawley, plasma, iv, 0.2 mg/kg
[18] = male, Sprague-Dawley, plasma, po, 10 mg/kg

SMILES: Cc1ccc(Oc2cc(C(=O)NCc3ccc(F)cn3)nc3ccsc23)cn1 [Compound 17a, N-((5-Fluoropyridin-2-yl)methyl)-7-((6-methylpyridin-3-yl)oxy)thieno[3,2-b]pyridine-5-carboxamide]
fraction unbound at 6 h, 5 µM [1]: 0.048
reversal of AHL ([2]; 60 mg/kg i.p., 30 min prior to 0.75 mg/kg s.c. amphetamine): ~30%
reversal of amphetamine-induced hyperlocomotion ([2]; 30 or 60 mg/kg i.p., in words): reversed amphetamine-induced hyperlocomotion; also recorded: Dose-dependent reversal
Kp at 0.25 h [3]: 0.83
Kp uu at 0.25 h [3]: 0.52
F (%) ([4]; PO 10 mg/kg, 10 mg/kg): 8.22%
Vd [4, 17]: 2.2 L/kg
clearance [4, 17]: 36.9 mL/min/kg
half-life [4, 17]: 82.2 min
AUC(0-inf) [4, 18]: 371 ng·h/mL
Cmax [4, 18]: 152 ng/mL
Tmax [4, 18]: 30 min
functional activity at mGlu1–4,7,8 [5]: > 30 µM
CLint scaled at 1 µM [6]: 173 mL/min/kg
EC50 ([7]; hmGlu5 EC50 (μM), Table 2): 0.52 µM
fold improvement in potency in comparison to hit compound 12 ([7]; mGlu5 PAM EC50): 5 fold
pKi [8]: < 5.00
displacement of [3H]methoxyPEPy radioligand binding [8]: weak binding
CLint scaled at 1 µM [9]: 152 mL/min/kg
fraction unbound at 6 h, 5 µM [10]: 0.056
fraction unbound at 6 h, 1 µM [11]: 0.03

mGlu5 PAM activity ([7]; in words): complete loss of activity
SMILES: Cc1ccc(Oc2ccnc(C(=O)NCc3ccc(F)cn3)c2)cn1 [Compound 21d]

pIC50 [12]: < 4.52
SMILES: Cc1ccc(Nc2cc(C(=O)NCc3ccc(F)cn3)nc3ccsc23)cn1 [Compound 26]

pIC50 [12]: < 4.52
SMILES: Cc1ccc(Cc2cc(C(=O)NCc3ccc(F)cn3)nc3ccsc23)cn1 [Compound 27]

pIC50 [12]: 6.59
SMILES: Cc1cncc(Oc2cc(C(=O)NCc3ccc(F)cn3)nc3ccsc23)c1 [Compound 28a]

pIC50 [12]: 6.69
SMILES: Cc1ccncc1Oc1cc(C(=O)NCc2ccc(F)cn2)nc2ccsc12 [Compound 28b]

pIC50 [12]: < 4.52
SMILES: Cc1ncccc1Oc1cc(C(=O)NCc2ccc(F)cn2)nc2ccsc12 [Compound 28c]

CLint scaled at 1 µM [13]: 970 mL/min/kg
fraction unbound at 6 h, 5 µM [1]: 0.115
fraction unbound at 6 h, 5 µM [14]: 0.062
CLint scaled at 1 µM [6]: 47 mL/min/kg
pKi [8]: 6.80
displacement of [3H]methoxyPEPy radioligand binding [8]: full displacement of radioligand binding
CLint scaled at 1 µM [9]: 314 mL/min/kg
fraction unbound at 6 h, 5 µM [10]: 0.068
fraction unbound at 6 h, 1 µM [11]: 0.035
drug in blood following PO administration ([16]; PO 10 mg/kg, in words): no measurable drug in blood
Vd ([16]; plasma, iv, 1 mg/kg): 8.2 L/kg
clearance ([16]; plasma, iv, 1 mg/kg): 141 mL/min/kg
half-life ([16]; plasma, iv, 1 mg/kg): 41.4 min
SMILES: O=C(NCc1ccc(F)cn1)c1cc(Oc2cccnc2)c2sccc2n1 [Compound 28d, N-((5-fluoropyridin-2-yl)methyl)-7-(pyridin-3-yloxy)thieno[3,2-b]pyridine-5-carboxamide]
marble burying [15]: anxiolytic activity; also recorded: significant reduction in marble burying; also recorded: Inhibition of marble burying
functional activity at mGlu1–4,7,8 [5]: > 30 µM

pIC50 [12]: 5.72
SMILES: Cc1ccc(Oc2cc(C(=O)NCc3ccc(F)cn3)nc3ccsc23)nc1 [Compound 28e]
